Converted amounts (≈) assume the structure as drawn.
Columns and labels:
Type in all cases: functional
[1] = test system: Mycobacterium kansasii; assay: Antimycobacterial activity against Mycobacterium kansasii My 235/80 after 21 days by micromethod; details: My 235/80, 504 h
[2] = test system: Mycobacterium kansasii; assay: Antimycobacterial activity against Mycobacterium kansasii My 6509/96 clinical isolate after 21 days by micromethod; details: My 6509/96, 504 h
[3] = test system: Mycobacterium kansasii; assay: Antimycobacterial activity against Mycobacterium kansasii My 235/80 after 7 days by micromethod; details: My 235/80, 168 h
[4] = test system: Mycobacterium kansasii; assay: Antimycobacterial activity against Mycobacterium kansasii My 235/80 after 14 days by micromethod; details: My 235/80, 336 h
[5] = test system: Mycobacterium kansasii; assay: Antimycobacterial activity against Mycobacterium kansasii My 6509/96 clinical isolate after 14 days by micromethod; details: My 6509/96, 336 h
[6] = test system: Mycobacterium avium; assay: Antimycobacterial activity against Mycobacterium avium My 330/88 after 14 days by micromethod; details: My 330/88, 336 h
[7] = test system: Mycobacterium kansasii; assay: Antimycobacterial activity against Mycobacterium kansasii My 6509/96 clinical isolate after 7 days by micromethod; details: My 6509/96, 168 h
[8] = test system: Mycobacterium tuberculosis; assay: Antimycobacterial activity against Mycobacterium tuberculosis My 331/88 after 14 days by micromethod; details: My 331/88, 336 h
In short: (§1)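 MIC by micromethod at 37 °C, read after 14 and 21 days. Inocula were M. tuberculosis My 331/88 at 10^-3 dilution and M. avium My 330/88 at 10^-5 dilution. Compounds added in DMSO across 1000, 500, 250, 125, 62.5, 32, 16, 8, 4, 2, 1 and 0.5; isoniazid standard in sterile water. MIC taken as the lowest concentration inhibiting growth.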

[9] = test system: Mycobacterium tuberculosis; assay: Antimycobacterial activity against Mycobacterium tuberculosis My 331/88 after 21 days by micromethod; details: My 331/88, 504 h; in short: as §1
[10] = test system: Mycobacterium avium; assay: Antimycobacterial activity against Mycobacterium avium My 330/88 after 21 days by micromethod; details: My 330/88, 504 h

SMILES | MIC [1] [µM] | MIC [2] [µM] | MIC [3] [µM] | MIC [4] [µM] | MIC [5] [µM] | MIC [6] [µM] | MIC [7] [µM] | MIC [8] [µM] | MIC [9] [µM] | MIC [10] [µM]
COc1ccc(Cl)cc1C(=S)Nc1cccc(C(F)(F)F)c1 | 16 (≈ 5.53 µg/mL) | 16 (≈ 5.53 µg/mL) | 8 (≈ 2.77 µg/mL) | 16 (≈ 5.53 µg/mL) | 16 (≈ 5.53 µg/mL) | 32 (≈ 11.1 µg/mL) | 8 (≈ 2.77 µg/mL) | 16 (≈ 5.53 µg/mL) | 16 (≈ 5.53 µg/mL) | 32 (≈ 11.1 µg/mL)
O=C(Nc1ccc([N+](=O)[O-])cc1)c1cc(Cl)ccc1O | 4 (≈ 1.17 µg/mL) | – | – | 4 (≈ 1.17 µg/mL) | – | 8 (≈ 2.34 µg/mL) | – | 4 (≈ 1.17 µg/mL) | 8 (≈ 2.34 µg/mL) | 8 (≈ 2.34 µg/mL)
COc1cc(Cl)ccc1C(=O)Nc1ccc(Cl)cc1 | 62.5 (≈ 18.5 µg/mL) | 62.5 (≈ 18.5 µg/mL) | 8 (≈ 2.37 µg/mL) | 16 (≈ 4.74 µg/mL) | 16 (≈ 4.74 µg/mL) | 8 (≈ 2.37 µg/mL) | 8 (≈ 2.37 µg/mL) | 125 (≈ 37 µg/mL) | 125 (≈ 37 µg/mL) | 32 (≈ 9.48 µg/mL)
O=C(Nc1cccc([N+](=O)[O-])c1)c1cc(Cl)ccc1O | 8 (≈ 2.34 µg/mL) | – | – | 8 (≈ 2.34 µg/mL) | – | 16 (≈ 4.68 µg/mL) | – | 8 (≈ 2.34 µg/mL) | 8 (≈ 2.34 µg/mL) | 16 (≈ 4.68 µg/mL)
COc1ccc(Cl)cc1C(=S)Nc1cccc(Br)c1 | 32 (≈ 11.4 µg/mL) | 32 (≈ 11.4 µg/mL) | 16 (≈ 5.71 µg/mL) | 32 (≈ 11.4 µg/mL) | 32 (≈ 11.4 µg/mL) | 32 (≈ 11.4 µg/mL) | 32 (≈ 11.4 µg/mL) | 32 (≈ 11.4 µg/mL) | 32 (≈ 11.4 µg/mL) | 32 (≈ 11.4 µg/mL)
COc1cc(Cl)ccc1C(=O)Nc1ccc(Br)cc1 | 32 (≈ 10.9 µg/mL) | 32 (≈ 10.9 µg/mL) | 4 (≈ 1.36 µg/mL) | 8 (≈ 2.72 µg/mL) | 8 (≈ 2.72 µg/mL) | 8 (≈ 2.72 µg/mL) | 4 (≈ 1.36 µg/mL) | 62.5 (≈ 21.3 µg/mL) | 125 (≈ 42.6 µg/mL) | 32 (≈ 10.9 µg/mL)
O=C(Nc1cccc([N+](=O)[O-])c1)c1ccc(Cl)cc1O | 16 (≈ 4.68 µg/mL) | – | – | 16 (≈ 4.68 µg/mL) | – | 16 (≈ 4.68 µg/mL) | – | 8 (≈ 2.34 µg/mL) | 8 (≈ 2.34 µg/mL) | 16 (≈ 4.68 µg/mL)
O=C(Nc1ccc(Cl)c(Cl)c1)c1cc(Cl)ccc1O | 4 (≈ 1.27 µg/mL) | – | – | 4 (≈ 1.27 µg/mL) | – | 16 (≈ 5.07 µg/mL) | – | 4 (≈ 1.27 µg/mL) | 8 (≈ 2.53 µg/mL) | 16 (≈ 5.07 µg/mL)
COc1ccc(Cl)cc1C(=O)Nc1cccc([N+](=O)[O-])c1 | 125 (≈ 38.3 µg/mL) | 125 (≈ 38.3 µg/mL) | 125 (≈ 38.3 µg/mL) | 125 (≈ 38.3 µg/mL) | 125 (≈ 38.3 µg/mL) | 250 (≈ 76.7 µg/mL) | 125 (≈ 38.3 µg/mL) | 125 (≈ 38.3 µg/mL) | 125 (≈ 38.3 µg/mL) | 250 (≈ 76.7 µg/mL)
O=C(Nc1ccc(C(F)(F)F)cc1)c1ccc(Cl)cc1O | 4 (≈ 1.26 µg/mL) | – | – | 4 (≈ 1.26 µg/mL) | – | 8 (≈ 2.53 µg/mL) | – | 4 (≈ 1.26 µg/mL) | 4 (≈ 1.26 µg/mL) | 8 (≈ 2.53 µg/mL)
O=C(Nc1cccc(Cl)c1)c1ccc(Cl)cc1O | 8 (≈ 2.26 µg/mL) | – | – | 4 (≈ 1.13 µg/mL) | – | 16 (≈ 4.51 µg/mL) | – | 4 (≈ 1.13 µg/mL) | 4 (≈ 1.13 µg/mL) | 16 (≈ 4.51 µg/mL)
O=C(Nc1ccc(Cl)cc1)c1cc(Cl)ccc1O | 8 (≈ 2.26 µg/mL) | – | – | 8 (≈ 2.26 µg/mL) | – | 8 (≈ 2.26 µg/mL) | – | 4 (≈ 1.13 µg/mL) | 4 (≈ 1.13 µg/mL) | 8 (≈ 2.26 µg/mL)
O=C(Nc1ccc(C(F)(F)F)cc1)c1cc(Cl)ccc1O | 1 (≈ 0.316 µg/mL) | – | – | 1 (≈ 0.316 µg/mL) | – | 8 (≈ 2.53 µg/mL) | – | 2 (≈ 0.631 µg/mL) | 2 (≈ 0.631 µg/mL) | 8 (≈ 2.53 µg/mL)
O=C(Nc1cccc(Cl)c1)c1cc(Cl)ccc1O | 8 (≈ 2.26 µg/mL) | – | – | 4 (≈ 1.13 µg/mL) | – | 8 (≈ 2.26 µg/mL) | – | 4 (≈ 1.13 µg/mL) | 8 (≈ 2.26 µg/mL) | 16 (≈ 4.51 µg/mL)
O=C(Nc1ccc(Br)cc1)c1ccc(Cl)cc1O | 4 (≈ 1.31 µg/mL) | – | – | 4 (≈ 1.31 µg/mL) | – | 16 (≈ 5.23 µg/mL) | – | 4 (≈ 1.31 µg/mL) | 4 (≈ 1.31 µg/mL) | 16 (≈ 5.23 µg/mL)
O=C(Nc1ccc(Cl)c(Cl)c1)c1ccc(Cl)cc1O | 8 (≈ 2.53 µg/mL) | – | – | 8 (≈ 2.53 µg/mL) | – | 16 (≈ 5.07 µg/mL) | – | 4 (≈ 1.27 µg/mL) | 4 (≈ 1.27 µg/mL) | 16 (≈ 5.07 µg/mL)
O=C(Nc1ccc(Cl)cc1)c1ccc(Cl)cc1O | 8 (≈ 2.26 µg/mL) | – | – | 4 (≈ 1.13 µg/mL) | – | 8 (≈ 2.26 µg/mL) | – | 4 (≈ 1.13 µg/mL) | 4 (≈ 1.13 µg/mL) | 8 (≈ 2.26 µg/mL)
O=C(Nc1ccc(Br)cc1)c1cc(Cl)ccc1O | 4 (≈ 1.31 µg/mL) | – | – | 4 (≈ 1.31 µg/mL) | – | 8 (≈ 2.61 µg/mL) | – | 8 (≈ 2.61 µg/mL) | 16 (≈ 5.23 µg/mL) | 8 (≈ 2.61 µg/mL)

From ChEMBL document CHEMBL2086318, “Synthesis and in vitro antimycobacterial activity of 2-methoxybenzanilides and their thioxo analogues” (Eur J Med Chem, 2012)
